Measured values published in ChEMBL document CHEMBL5154657, “Design, synthesis and biological evaluation of 1,5-disubstituted α-amino tetrazole derivatives as non-covalent inflammasome-caspase-1 complex inhibitors with potential application against immune and inflammatory disorders” (Eur J Med Chem, 2022).

Assays:
Caspase-1 (Homo sapiens) = biological target: T1, Caspase-1 (Homo sapiens) (UniProt P29466); test: Inhibition of caspase 1 (unknown origin) assessed as enzyme residual activity using YVAD-AFC as substrate at 100 uM by fluorescence analysis
T1 sequence (whole entry): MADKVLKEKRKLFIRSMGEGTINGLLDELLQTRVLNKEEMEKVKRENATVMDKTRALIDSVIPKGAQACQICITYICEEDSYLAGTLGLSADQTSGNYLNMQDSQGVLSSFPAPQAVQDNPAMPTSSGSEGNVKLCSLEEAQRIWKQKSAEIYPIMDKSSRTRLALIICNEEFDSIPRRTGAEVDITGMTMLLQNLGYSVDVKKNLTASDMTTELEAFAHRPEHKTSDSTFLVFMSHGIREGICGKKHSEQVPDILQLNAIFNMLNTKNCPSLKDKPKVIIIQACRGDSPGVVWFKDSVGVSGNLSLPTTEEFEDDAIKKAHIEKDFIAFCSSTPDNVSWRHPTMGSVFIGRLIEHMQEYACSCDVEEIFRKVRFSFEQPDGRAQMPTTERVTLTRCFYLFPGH
How it was run: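 Caspase-1 cleavage of an AFC-labelled peptide substrate is monitored over time by fluorescence (Ex/Em 400/505 nm). Residual enzyme activity is expressed as % with 100 μM compound, relative to an untreated control.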

Caspase-1 = biological target: T2, Caspase-1 (Homo sapiens, UniProt P29466); test: Inhibition of caspase 1 (unknown origin) using YVAD-AFC as substrate by fluorescence analysis
T2 sequence (P29466 whole entry): T1 sequence (whole entry)
How it was run: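 Caspase-1 activity is followed as a time course of fluorescence from cleavage of an AFC-labelled peptide substrate (Ex/Em 400/505 nm). Compounds are tested as a 10-dose series with 3-fold serial dilution starting at 100 μM or 10 μM. IC50 is the concentration halving enzyme activity. Curves are fitted only when activity at the top concentration is below 60%.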

[1] = Cytotoxicity against human U-937 cells assessed as reduction in cell viability at 100 uM after 48 hrs by MTT assay; format: toxicity, cell-based; conditions: read-out: INH
How it was run: (§1)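 Human histiocytic lymphoma U937 cells are grown in RPMI 1640 with 10% FBS, penicillin and streptomycin at 37 °C under 5% CO₂. They are seeded at 10000 cells/well and exposed to compound from 1 nM to 100 μM for 48 h, with matched DMSO-only solvent controls. MTT (0.1 mg) is added for 4 h at 37 °C, cells are lysed, and A595 is read. Viability is given as % of control, as the mean of three independent experiments.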

U-937 = test: Cytotoxicity against human U-937 cells assessed as reduction in cell viability at 10 to 100 nM after 48 hrs by MTT assay; format: toxicity, cell-based; conditions: u-937, 48 h, 0.1 µM, dose 10-100 nM; how it was run: as §1
[2] = Inhibition of LPS-induced IL-1beta secretion in human U-937 cells measured after 24 hrs by ELISA; format: functional, cell-based; conditions: U-937, 24 h
How it was run: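 U937 human histiocytic lymphoma cells, grown in RPMI 1640 with 10% FBS, differentiated into macrophages with […] for 24h. Compound given at graded concentrations, 10 μM down to 1 nM, together with LPS (1 μg/ml) for 24h. Supernatants frozen at −80 °C, then IL-1β measured by sandwich ELISA. IC50 taken from regression of % inhibition against log concentration.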

[3] = Inhibition of LPS-induced IL-1beta secretion in human U-937 cells preincubated for 4 hrs with LPS followed by compound treatment for overnight by ELISA; format: functional, cell-based
How it was run: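 U937 cells in RPMI 1640 with 10% FBS, differentiated with […] for 24h. Primed with LPS (1 μg/ml) for 4h, then compound added at graded concentrations, 10 μM down to 1 nM, overnight. Supernatants stored at −80 °C, and human IL-1β measured by sandwich ELISA. IC50 from regression of % inhibition against log concentration.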

Compound	Activity (Caspase-1 (Homo sapiens))	IC50 (Caspase-1)	further results
CC(C)(C)C[C@H](c1nnnn1CCCC(=O)N1CCc2ccccc2C1)N(Cc1ccccc1)CC(O)CC(=O)O (stereo partly specified)	4.45%		
O=C(O)CC(O)CN[C@H](c1cccs1)c1nnnn1CCCC(=O)N1CCc2ccccc2C1 (stereo partly specified)	37.2%		
O=C(O)C[C@@H](O)CN[C@H](c1ccccc1)c1nnnn1CCCC(=O)NCc1ccccc1	63.3%		
O=C(O)CC(O)CNC(c1ccccc1)c1nnnn1CCCC(=O)N1CCc2ccccc2C1 (stereo unspecified)	48%	94.1 µM	
O=C(O)C[C@H](O)CN[C@H](c1cccs1)c1nnnn1CCCC(=O)NCc1ccccc1	69.8%		
CC(C)(C)CC(c1nnnn1CCCC(=O)N1CCc2ccccc2C1)N(Cc1ccc(F)cc1)CC(O)CC(=O)O (stereo unspecified)	3.9%	12.7 µM	
CC(C)CC(NCC(O)CC(=O)O)c1nnnn1CCCC(=O)N1CCc2ccccc2C1 (stereo unspecified)	43.7%	79.4 µM	
O=C(O)CC(O)CN[C@H](c1ccccc1)c1nnnn1CCCC(=O)N1CCc2ccccc2C1 (stereo partly specified)	40.5%		
CC(C)(C)C[C@@H](NCC(O)CC(=O)O)c1nnnn1CCCC(=O)N1CCc2ccccc2C1 (stereo partly specified)	9.71%		
CC(C)(C)CC(c1nnnn1CCCC(=O)N1CCc2ccccc2C1)N(Cc1ccccc1)CC(O)CC(=O)O (stereo unspecified)	2.91%	10.3 µM	
O=C(O)CC(O)CN[C@@H](c1ccccc1)c1nnnn1CCCC(=O)N1CCc2ccccc2C1 (stereo partly specified)	48.6%		
COc1cc2c(cc1OC)CN(C(=O)CCCn1nnnc1C(CC(C)(C)C)NCC(O)CC(=O)O)CC2 (stereo unspecified)	9.49%	14.6 µM	
O=C(O)CC(O)CN[C@@H](c1cccs1)c1nnnn1CCCC(=O)N1CCc2ccccc2C1 (stereo partly specified)	29%		
COc1cc2c(cc1OC)CN(C(=O)CCCn1nnnc1C(NCC(O)CC(=O)O)C(C)(C)C)CC2 (stereo unspecified)	96.7%		
CC(C)(C)CC(NCC(O)CC(=O)[O-])c1nnnn1CCCC(=O)N1CCc2ccccc2C1.[Na+] (stereo unspecified)	8.12%	15.1 µM	cytotoxicity at 48 h, 100 µM [1]: 50%; Activity (U-937): Non-Toxic; IC50 [2]: 50.1 µM
CC(C)CC(c1nnnn1CCCC(=O)N1CCc2ccccc2C1)N(Cc1ccccc1)CC(O)CC(=O)[O-].[Na+] (stereo unspecified)	2.47%	12.1 µM	cytotoxicity at 48 h, 100 µM [1]: 50%; Activity (U-937): Non-Toxic; IC50 [3]: 0.85 µM; IC50 [2]: 0.35 µM
O=C(O)C[C@H](O)CN[C@@H](c1ccccc1)c1nnnn1CCCC(=O)NCc1ccccc1	62.4%		
O=C(O)CC(O)CNC(c1cccs1)c1nnnn1CCCC(=O)N1CCc2ccccc2C1 (stereo unspecified)	77.2%		
O=C(O)CC(O)CNC(c1nnnn1CCCC(=O)N1CCc2ccccc2C1)C1CC1 (stereo unspecified)	90%		
O=C(O)CC(O)CNC(c1nnnn1CCCC(=O)NCc1ccccc1)C1CC1 (stereo unspecified)	77.1%		
CC(C)(C)C(NCC(O)CC(=O)O)c1nnnn1CCCC(=O)N1CCc2ccccc2C1 (stereo unspecified)	61.9%		
CC(C)(C)CC(NCC(O)CC(=O)O)c1nnnn1CCCC(=O)NCc1ccccc1 (stereo unspecified)	59.9%		
CC(C)CC(c1nnnn1CCCC(=O)N1CCc2ccccc2C1)N(Cc1ccc(F)cc1)CC(O)CC(=O)O (stereo unspecified)	2.06%	20.7 µM	
O=C(O)CC(O)CN[C@@H](c1cccs1)c1nnnn1CCCC(=O)NCc1ccccc1 (stereo partly specified)	49.6%		
COc1cc2c(cc1OC)CN(C(=O)CCCn1nnnc1C(NCC(O)CC(=O)O)C1CC1)CC2 (stereo unspecified)	80.6%		
CC(C)C(NCC(O)CC(=O)O)c1nnnn1CCCC(=O)N1CCc2ccccc2C1 (stereo unspecified)	77.8%		
